Screening data deposited in PubChem BioAssay by The Scripps Research Institute Molecular Screening Center.
Many of the other results were omitted from the sample, so hits are more common in it than they were.
RORA inh – blocks the human nuclear receptor RORA | P35398 | CHO-K1 Gal4-RORA LBD luciferase reporter, luminescence | inhibition, % at 10 µM | actives 0.43% (n = 65,000) | AID 561;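 active = inhibition above the mean of all tested compounds plus 3 SD, cut at about 52% in these data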;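 note: 0% = RORA-transfected cells with DMSO and 100% = mock-transfected cells lacking RORA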
Target sequence (P35398 whole entry, looked up, the tested form may be a part): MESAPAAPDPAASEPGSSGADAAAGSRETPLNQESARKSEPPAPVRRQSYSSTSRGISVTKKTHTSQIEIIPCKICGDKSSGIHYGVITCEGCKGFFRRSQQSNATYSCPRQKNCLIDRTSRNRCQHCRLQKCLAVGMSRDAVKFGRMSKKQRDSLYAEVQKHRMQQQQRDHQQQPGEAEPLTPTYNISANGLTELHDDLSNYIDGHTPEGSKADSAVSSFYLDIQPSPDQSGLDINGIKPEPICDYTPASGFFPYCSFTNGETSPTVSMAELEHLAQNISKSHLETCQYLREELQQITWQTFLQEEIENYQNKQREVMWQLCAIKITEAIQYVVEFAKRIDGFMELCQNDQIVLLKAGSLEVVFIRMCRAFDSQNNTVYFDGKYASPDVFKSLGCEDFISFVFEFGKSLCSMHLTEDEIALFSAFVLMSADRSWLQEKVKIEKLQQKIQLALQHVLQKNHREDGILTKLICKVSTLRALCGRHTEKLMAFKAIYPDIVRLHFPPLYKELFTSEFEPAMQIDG
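Test system: CHO-K1 cells with Gal4-hRORA LBD fusion and pG5-luc reporter / Compound: single concentration per compound, 10 µM final / Schedule: 20 h compound treatment, 37 °C / Signal: luminescence from basal luciferase reporter expression / Read-out: % inhibition / Control set: mock-transfected cells as 100%, +RORA DMSO cells as 0% / Replicates: tested once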
Numbers without * were called inactive.

SMILES	RORA inh
Nc1nc2ccc(Oc3ccccc3)cc2s1	-32.7
Cc1cc(NC(=O)c2cc3n(n2)C(C(F)(F)F)CC(c2ccco2)N3)no1 (configuration not stated)	11.0
Cc1ccc2c(c1)C(N1CCCC1=O)CC(c1ccco1)N2 (configuration not stated)	-52.2
Cc1cccc(C)c1OCC(=O)NCc1nnc(SCC(=O)NC2CCCCC2)n1C	4.4
c1c2c(cc3sc(N4CCOCC4)nc13)OCCO2	68.9*
COc1ccc(S(=O)(=O)N2Cc3ccccc3CC2C(=O)Nc2ccc(O)cc2)cc1OC (configuration not stated)	-31.2
CCOc1ccc(OCC(=O)Nc2ccc(S(=O)(=O)Nc3cc(C)nc(C)n3)cc2)cc1	-4.9
CCCCN(C)C(=O)C1CCC(=O)N(c2cc(OC)c(OC)c(OC)c2)C1c1ccc(OC)cc1 (configuration not stated)	-10.5
Cc1ccc2nc(NC3=NCN(CCN4CCOCC4)CN3)nc(C)c2c1	-8.4
COc1cccc(N2CCN(c3ncnc4c3[nH]c3ccc(F)cc34)CC2C)c1 (configuration not stated)	95.2*
O=C(CSc1nnnn1-c1ccccc1)NC(=O)Nc1ccc2c(c1)OCCO2	-52.5
COc1ccc(OC)c2sc(NC(=O)c3ccc(S(=O)(=O)N(C)C)cc3)nc12	-15.0
CSc1ccc(/C=N/n2nnnc2N)cc1	-51.3
CC(C)c1ccc(C(=O)CSc2ncn[nH]2)cc1	-53.4
Cc1ccc(-c2csc3ncnc(Sc4nnc(CN5CCCCCC5=O)o4)c23)cc1	57.4*
CCCc1nnc(NC(=O)CNc2ccc(F)cc2)s1	5.1
Cc1ccccc1NC(=O)N1CCCC(c2nc(-c3ccc(F)cc3)no2)C1 (configuration not stated)	6.6
CCCCC(=O)NC(Nc1ccc(C)cn1)(C(=O)OCC)C(F)(F)F (configuration not stated)	22.3
COc1ccc(S(=O)(=O)N(CC(=O)N2CCN(C)CC2)c2ccccc2)cc1OC	8.1
CCOc1ccc(-c2nnc3ccc(SCc4ccc(C(=O)OC)o4)nn23)cc1	-5.1
Cc1ccc(S(=O)(=O)N(C)Cc2ccc(-c3nnc4n3CCC4)cc2)cc1	13.5
Cc1ccccc1NC(=O)c1cnc2ccccn2c1=O	53.5*
Cc1cc(C)c(NC(=O)Cn2c(=O)n(Cc3ccco3)c(=O)c3ccccc32)c(C)c1	10.2
CC(C)CCn1nnnc1C(c1ccc(N(C)C)cc1)N1CCN(C(=O)c2ccco2)CC1 (configuration not stated)	21.7
CCOC(=O)c1[nH]c(C)c(C(=O)Nc2ccccc2C)c1C	-80.6
SMILES	RORA inh
CC(Oc1cc(C(F)(F)F)cc(C(F)(F)F)c1)C(=O)NC(N)=O (configuration not stated)	8.2
C=CCSc1nncn1/N=C/c1ccc(OC)cc1	-90.8
COc1ccc(S(=O)(=O)N(CC(=O)N2CCN(C)CC2)c2ccc(C)cc2)cc1OC	1.5
CN(C)c1ccc(-c2nn3c(-c4ccccc4Cl)nnc3s2)cc1	11.5
Cn1nnc(NC(=O)c2cccc(OCc3ccccc3)c2)n1	-54.2
CCC(=O)N1CCc2cc(S(=O)(=O)N3CCc4ccccc4C3)ccc21	16.8
O=S(=O)(C/C(=C/CO)S(=O)(=O)c1ccccc1)c1ccccc1	89.2*
O=C(CN(Cc1ccco1)C(=O)CNS(=O)(=O)c1ccc(Cl)cc1)NCc1ccc(F)cc1	7.7
C=CCOc1ccc(C2c3c(oc4ccccc4c3=O)C(=O)N2c2ccccn2)cc1OCC (configuration not stated)	-10.5
O=C(Nc1ccc2c(c1)OCO2)Oc1ccccc1	-8.5
O=C(Nc1nc(-c2nc3ccccc3s2)cs1)C1CC1	-51.0
COc1ccc(S(=O)(=O)Nc2cccc(SC)c2)cc1OC	0.2
CCOc1ccc(OCc2cccc(C(=O)O)c2)cc1	93.8*
COc1cc(OC)cc(-c2nnc(SCC(=O)N(Cc3ccccc3)C(C)(C)C)o2)c1	13.1
CCCCOc1ccccc1NC(=O)CSc1nnnn1C(C)(C)C	2.2
COCCn1c(SCC(=O)Nc2cccc(C)c2)nnc1C(C)C	-26.2
CC(C)(C)c1ccc(-c2noc(CCC(N)=O)n2)cc1	87.6*
O=C(Nc1ncnc2c1ncn2C1OC(COC(=O)c2ccccc2)C(F)C1O)c1ccccc1 (configuration not stated)	8.5
Cc1ccc(-c2cc3c(nn2)-c2ccccc2C3=O)cc1	82.7*
c1cncc(-c2nn3c(-c4ccncc4)nnc3s2)c1	-16.7
Cc1ccc(-c2cnc(NC(=O)CCC(=O)N3CCCCC3)n2C)cc1	76.6*
CCN(CC)c1ccc2cc(NC(=O)CCC(=O)O)c(=O)oc2c1	66.2*
COc1ccc(OCc2cccc(C(=O)O)c2)cc1	94.1*
O=C(Cc1cccs1)Nc1nc2ccccc2s1	-58.5
CCOc1cc(C(=O)CSc2nnc(CNc3ccc(Cl)cc3)o2)ccc1NC(=O)CC	53.5*
SMILES	RORA inh
O=C1CN(C(=O)OCc2ccccc2)c2ccccc2N1	-51.1
COC(=O)c1cc(COc2ccc3oc(C)c(C(=O)OC)c3c2)c(C)o1	5.6
O=C(CSc1nnc(-c2ccccc2Cl)o1)N1CCCCC1	-65.2
Cc1cccc2cc(COC(=O)COc3ccccc3)c(=O)[nH]c12	-10.0
O=c1cc(N2CCN(c3cccc(Cl)c3)CC2)[nH]c(=O)n1C1CCCCC1	65.1*
Clc1ccc(-c2nn3c(Cn4cnc5ccccc54)nnc3s2)c(Cl)c1	1.3
CCOc1ccc(NC(=O)c2ccccc2OC)cc1	-49.0
COc1cccc(-c2cc(C(=O)N3C(C)CCCC3C)no2)c1 (configuration not stated)	-66.9
O=C(c1cccnc1)N1CCN(C(=O)c2cccs2)CC1	-1.2
CCCCOC(=O)c1[nH]c2c(c1C)C(=O)CC(c1cc(OC)c(OC)c(OC)c1)C2 (configuration not stated)	63.6*
O=C(Nc1nnc(C23CC4CC(CC(C4)C2)C3)s1)c1ccco1	-91.0
Cc1csc(NC(=O)CNC(=O)OCc2ccccc2)n1	17.0
COc1ccc(NC(=O)CN2CCN(CC(=O)Nc3ccccc3F)CC2)c(OC)c1	-0.4
CCOc1ccccc1C1C(C(=O)Nc2ccc(OC)cc2)=C(C)Nc2nc(CCCO)nn21 (configuration not stated)	7.9
COc1ccc(/C(O)=C2/C(=O)C(=O)N(CCN(C)C)C2c2ccc(F)cc2)cc1Cl (configuration not stated)	1.0
Cc1nn(-c2nc3ccccc3[nH]2)c(N)c1-c1ccccc1	-54.3
CCOC(=O)N1CCN(C(=O)c2cccc(-n3c(=S)[nH]c4cc(Cl)ccc4c3=O)c2)CC1	0.4
COc1ccc(C(=O)Nn2c(SCC(=O)NCC3CCCO3)nc3ccccc3c2=O)cc1 (configuration not stated)	67.4*
CC(=O)N1CCc2cc(S(=O)(=O)NCCC3=CCCCC3)ccc21	56.8*
Cc1cccc(C)c1OCc1nnc(SCC(=O)Nc2ccccc2F)o1	10.5
CC(C)NCC(O)Cn1c2c(c3ccccc31)CCc1c-2cnn1-c1ccccc1 (configuration not stated)	68.5*
CCN(CC)C(=O)N1CCC(NC(=O)c2ccccc2)CC1	-2.9
C=CCNc1ncnc2c1cnn2-c1cccc(C)c1	-54.7
CS(=O)(=O)N(CC(=O)NCC1CCCO1)c1ccc(F)c(Cl)c1 (configuration not stated)	6.4
COc1ccccc1-c1nn2c(C(F)(F)F)nnc2s1	-0.4
SMILES	RORA inh
COc1ccc(CCNS(=O)(=O)c2cn(C)c(=O)n(C)c2=O)cc1OC	25.0
CC1CCc2c(sc3nc(SCc4nc(-c5ccccc5)no4)n(C)c(=O)c23)C1 (configuration not stated)	18.5
Cc1cccc(-n2ncc3c(NCc4ccccc4)ncnc32)c1	-78.1
COc1ccc(-n2c(C)nc3c(cnn3-c3ccc(C)c(C)c3)c2=O)cc1	-64.9
COC(=O)/C=C/S(=O)(=O)c1ccc(NC(C)=O)cc1	-2.3
Cn1c(-c2ccc3c(c2)OCO3)cnc1NC(=O)CCC(=O)NCCc1ccccc1	23.8
Fc1ccc(-c2nnc(NC3=NCCCCC3)o2)cc1	73.2*
CCCCc1ccc(NC(=O)C2CCN(S(C)(=O)=O)CC2)cc1	5.9
CCC1CCCCN1C(=O)CSc1nc(N)c(NC(=O)c2ccc(OC)c(OC)c2)c(=O)[nH]1 (configuration not stated)	19.5
